Activity data for 8 compounds are collected here from ChEMBL document CHEMBL1671716, “Antimicrobial susceptibility patterns for recent clinical isolates of anaerobic bacteria in South Korea” (2010).

Each structure is given as a SMILES string.

One test relates to Clostridium perfringens. Description: Antimicrobial activity against Clostridium perfringens assessed as percent resistant isolates after 48 hrs by agar dilution method in presence of 4 ug/ml beta-lactamase inhibitor Tazobactam. The format is functional. The method in brief: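 CLSI agar dilution on recent Korean clinical anaerobe isolates. Inoculum 10^5 CFU per spot by replicator. Plates incubated in an anaerobic chamber at 37°C for 48 h. For piperacillin plus tazobactam, tazobactam was held constant at 4 μg/ml. Resistance and susceptibility rates derived from MICs.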
Consider `CCN1CCN(C(=O)N[C@@H](C(=O)N[C@@H]2C(=O)N3[C@@H]2SC(C)(C)[C@@H]3C(=O)O)c2ccccc2)C(=O)C1=O` [PIPERACILLIN], for which the Activity was 0%.

A further test relates to Clostridium perfringens. The test can be described thus: Antimicrobial activity against Clostridium perfringens assessed as percent resistant isolates after 48 hrs by agar dilution method. The format is functional.
Regarding `CO[C@@]1(NC(=O)C2SC(=C(C(N)=O)C(=O)O)S2)C(=O)N2C(C(=O)O)=C(CSc3nnnn3C)CS[C@@H]21` (some centres undefined) [CEFOTETAN], the Activity turned out to be 0%.

For the compound `Cc1ncc([N+](=O)[O-])n1CCO` [METRONIDAZOLE], the Activity is 0%.

As for `CCN1CCN(C(=O)N[C@@H](C(=O)N[C@@H]2C(=O)N3[C@@H]2SC(C)(C)[C@@H]3C(=O)O)c2ccccc2)C(=O)C1=O` [PIPERACILLIN], the Activity came out at 0%.

`C[C@@H](O)[C@H]1C(=O)N2C(C(=O)O)=C(SCCNC=N)C[C@H]12` [IMIPENEM ANHYDROUS]: the Activity is 0%.

Turning to `CCC[C@@H]1C[C@@H](C(=O)N[C@@H]([C@H]2O[C@H](SC)[C@H](O)[C@@H](O)[C@H]2O)[C@H](C)Cl)N(C)C1` [CLINDAMYCIN], the Activity was 7%.

In the case of `O=C(N[C@H](CO)[C@H](O)c1ccc([N+](=O)[O-])cc1)C(Cl)Cl` [CHLORAMPHENICOL], the Activity was 0%.

`C[C@@H](O)[C@H]1C(=O)N2C(C(=O)O)=C(S[C@@H]3CN[C@H](C(=O)N(C)C)C3)[C@H](C)[C@H]12` [MEROPENEM]: the Activity came to 0%.

Regarding `CO[C@@]1(NC(=O)Cc2cccs2)C(=O)N2C(C(=O)O)=C(COC(N)=O)CS[C@@H]21` [CEFOXITIN], the Activity was 0%.
